Entries after “also recorded” stand apart in the source; their conditions may differ. Read-outs that look alike come from different tables or passages of the source.
What was measured:
[1] = tested on: non-transfected HL-1 cells; assay: LDH assay, protection from H2O2-induced cell death, untransfected cells; details: for Protection against H2O2-induced cytotoxicity in non-transfected HL-1 cells: 750 μM H2O2, LDH assay
[2] = tested on: A3AR-transfected HL-1 cells; assay: LDH assay, protection from H2O2-induced cell death, hA3AR-transfected cells; type: cell-based, mouse; details: for Protection against H2O2-induced cytotoxicity in A3AR-transfected HL-1 cells: 750 μM H2O2; for IC50: HL-1, read-out: Protection from cell death induced by H2O2, transfected cells, IC50; for EC50: read-out: Protection of A3 AR-transfected cells against H2O2, EC50 (lactate dehydrogenase release)
hA1AR [3] = molecular target: T1, hA1AR (Homo sapiens, UniProt P30542); assay: cAMP assay, inhibition of forskolin-stimulated cAMP, CHO cells; type: cell-based
T1 sequence (P30542 1-326): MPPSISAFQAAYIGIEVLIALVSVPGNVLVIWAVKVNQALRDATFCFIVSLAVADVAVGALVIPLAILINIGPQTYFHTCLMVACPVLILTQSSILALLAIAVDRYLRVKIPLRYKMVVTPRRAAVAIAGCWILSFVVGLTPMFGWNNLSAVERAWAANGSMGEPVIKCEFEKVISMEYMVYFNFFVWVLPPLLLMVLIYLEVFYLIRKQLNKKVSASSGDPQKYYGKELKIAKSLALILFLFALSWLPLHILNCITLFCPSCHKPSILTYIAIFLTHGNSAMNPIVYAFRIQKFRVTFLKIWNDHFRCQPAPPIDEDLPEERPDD
In short: (§1)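 Stably transfected CHO cells (A1, A2A or A3AR) were seeded overnight at 37 °C, then given DMEM with 50 mM HEPES, 10 μM rolipram, 3 U/ml adenosine deaminase and rising test compound, for 30 min at 37 °C. For A1/A3, 10 μM forskolin was added for 15 min more; A2A plates were incubated 45 min. Cells were lysed in 0.1 M HCl; cAMP by immunoassay at 405 nm.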

hA2AAR [4] = molecular target: T2, hA2AAR (Homo sapiens, UniProt P29274); assay: cAMP assay, stimulation of cAMP, CHO cells; type: cell-based
T2 sequence (P29274 whole entry): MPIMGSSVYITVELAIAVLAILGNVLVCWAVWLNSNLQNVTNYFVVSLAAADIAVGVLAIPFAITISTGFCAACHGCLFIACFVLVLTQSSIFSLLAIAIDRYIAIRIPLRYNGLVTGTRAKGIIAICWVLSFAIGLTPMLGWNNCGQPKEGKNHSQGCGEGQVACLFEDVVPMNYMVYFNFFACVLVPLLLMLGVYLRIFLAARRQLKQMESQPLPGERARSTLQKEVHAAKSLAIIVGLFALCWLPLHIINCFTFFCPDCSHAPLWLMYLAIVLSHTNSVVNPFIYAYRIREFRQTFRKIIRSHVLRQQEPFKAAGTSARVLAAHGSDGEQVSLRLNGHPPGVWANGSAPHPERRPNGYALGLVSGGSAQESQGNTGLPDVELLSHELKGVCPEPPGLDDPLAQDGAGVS
In short: as §1

hA3AR [5] = molecular target: T3, hA3AR (Homo sapiens, UniProt P0DMS8); assay: cAMP assay, inhibition of forskolin-stimulated cAMP, CHO cells; type: cell-based
T3 sequence (P0DMS8 1-318): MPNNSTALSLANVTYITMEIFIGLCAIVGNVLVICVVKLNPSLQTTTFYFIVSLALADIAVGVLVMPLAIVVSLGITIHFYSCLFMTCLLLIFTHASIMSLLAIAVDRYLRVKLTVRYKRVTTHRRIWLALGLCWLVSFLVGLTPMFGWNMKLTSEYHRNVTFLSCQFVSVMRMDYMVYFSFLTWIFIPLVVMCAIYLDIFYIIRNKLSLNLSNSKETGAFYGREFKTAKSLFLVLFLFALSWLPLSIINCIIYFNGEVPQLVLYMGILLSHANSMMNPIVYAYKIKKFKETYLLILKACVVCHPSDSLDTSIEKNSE
In short: as §1

hA1AR [6] = molecular target: T1, hA1AR; details: read-out: Binding, Ki, A1; [3H]CCPA; previously reported; cited from earlier work
hA2AAR [7] = molecular target: T2, hA2AAR; details: read-out: Binding, Ki, A2A; [3H]CGS21680; previously reported; cited from earlier work
hA3AR [8] = molecular target: T3, hA3AR; details: read-out: Binding, Ki, A3; [125I]AB-MECA; previously reported; cited from earlier work
[9] = tested on: A3AR-transfected HL-1 cells; assay: Luminescent caspase 3/7 assay of H2O2-induced apoptosis; type: cell-based, mouse; details: dendrimer 10 μM 1 h before 400 μM H2O2, 3 h
In short: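 HL-1 cells transfected with hA3AR were seeded at 30,000 cells/well and incubated overnight at 37 °C, then switched to DMEM with Ca/Mg. Dendrimer (10 μM) was added 1 h before H2O2 (400 μM) and kept throughout, with 3 h at 37 °C. An equal volume of Caspase-Glo 3/7 reagent was added for 90 min at room temperature before reading luminescence. Three independent experiments in triplicate, mean ± SD.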

hA1AR [10] = molecular target: T1, hA1AR; assay: Radioligand membrane binding, [3H]CCPA, stably transfected CHO cells; details: read-out: Binding, Ki app, A1, dendrimer concentration, mean ± SEM, n = 3
hA2AAR [11] = molecular target: T2, hA2AAR; assay: Radioligand membrane binding, [3H]CGS21680, stably transfected HEK cells; details: read-out: Binding, Ki app, A2A, dendrimer concentration, mean ± SEM, n = 3
hA3AR [12] = molecular target: T3, hA3AR; assay: Radioligand membrane binding, [125I]AB-MECA, stably transfected CHO cells

**Q.** For `OC[C@H]1O[C@@H](n2cnc3c(NC4CCCC4)nc(Cl)nc32)[C@H](O)[C@@H]1O` [CCPA, 2-Chloro-N^6-cyclopentyladenosine], which “Protection against H2O2-induced cytotoxicity in non-transfected HL-1 cells” value (from here on “Protection … in non-transfected HL-1 cells”) [1] is on record?
**A.** did not protect

**Q.** What does the source list for `CCNC(=O)[C@H]1O[C@@H](n2cnc3c(N)nc(NCCc4ccc(CCC(=O)O)cc4)nc32)[C@H](O)[C@@H]1O` [CGS21680, 2-[p-(2-carboxyethyl)phenylethyl-amino]-5′-N-ethylcarboxamidoadenosine]?
**A.** Protection against H2O2-induced cytotoxicity in non-transfected HL-1 cells [1]: protected; also recorded: protective; IC50 ([1]; Mus musculus, HL-1, read-out: Protection from cell death induced by H2O2, untransfected cells, IC50): 7.1 ± 2.4 µM

**Q.** With `CNC(=O)[C@H]1O[C@@H](n2cnc3c(NCc4cccc(I)c4)nc(Cl)nc32)[C@H](O)[C@@H]1O` [Cl-IB-MECA, 2-chloro-N^6-(3-iodobenzyl)-5′-N-methylcarboxamidoadenosine] as the compound, how does the “Protection against H2O2-induced cytotoxicity in A3AR-transfected HL-1 cells” value (“Protection … in A3AR-transfected HL-1 cells” for short) ([2]; LDH assay) read?
**A.** revealed protection

**Q.** What about the IC50 ([2]; Mus musculus) of the same compound?
**A.** 7.9 ± 2.3 µM

**Q.** And the “Protection … in non-transfected HL-1 cells” value [1]?
**A.** neither IB-MECA nor Cl-IB-MECA gave protection

**Q.** For `CNC(=O)[C@H]1O[C@@H](n2cnc3c(NCc4cccc(I)c4)ncnc32)[C@H](O)[C@@H]1O` [IB-MECA, N^6-(3-iodobenzyl)-5′-N-methylcarboxamidoadenosine], which “Protection … in A3AR-transfected HL-1 cells” value ([2]; LDH assay) is on record?
**A.** revealed protection

**Q.** What about the EC50 ([2]; Mus musculus, HL-1, 4 h) of the same compound?
**A.** 3.8 µM

**Q.** And the IC50 ([2]; Mus musculus)?
**A.** 3.8 ± 1.4 µM

**Q.** And the “Protection … in non-transfected HL-1 cells” value [1]?
**A.** neither IB-MECA nor Cl-IB-MECA gave protection

**Q.** Which “Effect of A3 antagonist on protection afforded by IB-MECA from H2O2-induced cell death” value ([2]; MRS1191 10 μM 1 h before IB-MECA 30 μM, 750 μM H2O2, 4 h, transfected HL-1 cells) does the source give for `CCOC(=O)C1=C(C)NC(c2ccccc2)=C(C(=O)OCc2ccccc2)C1C#Cc1ccccc1` (stereo not drawn) [MRS1191] here?
**A.** prevented the protection

**Q.** For `CCNC(=O)[C@H]1O[C@@H](n2cnc3c(N)ncnc32)[C@H](O)[C@@H]1O` [NECA, 5′-N-ethylcarboxamidoadenosine], which EC50 ([2]; 750 μM H2O2, 4 h) is on record?
**A.** 3.9 µM

**Q.** And the “Protection … in non-transfected HL-1 cells” value [1]?
**A.** protected; also recorded: protective

**Q.** With N-(2-Aminoethyl)-ADAC [compound 4] as the compound, how does the “Agonist efficacy in cAMP assay, A1AR (inhibition)” value (hA1AR [3]) read?
**A.** potent full agonist

**Q.** What about the “Agonist efficacy in cAMP assay, A2AAR (stimulation)” value (hA2AAR [4]) of the same compound?
**A.** potent full agonist

**Q.** What about the “Agonist efficacy in cAMP assay, A3AR (inhibition)” value (hA3AR [5]) of the same compound?
**A.** potent full agonist

**Q.** What about the Ki (hA1AR [6]) of the same compound?
**A.** 43 ± 5 nM

**Q.** What about the Ki (hA2AAR [7]) of the same compound?
**A.** 300 ± 20 nM

**Q.** And the Ki (hA3AR [8])?
**A.** 9.5 ± 2 nM

**Q.** With PAMAMG5.5-1(AF488-ED) [compound 7] as the compound, how does the “Activity in assay of A3AR-mediated cAMP inhibition at 10 μM” value (hA3AR [5]; 10 μM) read?
**A.** inactive

**Q.** What about the “Effect on H2O2-induced apoptosis (caspase 3/7 luminescence)” value [9] of the same compound?
**A.** did not significantly decrease; also recorded: not by 7

**Q.** With “PAMAMG5.5-1(AF488-ED)-60(N-(2-aminoethyl)-ADAC) [compound 8]” as the compound, how does the Ki (hA1AR [10]) read?
**A.** 140 ± 65 nM

**Q.** And the Ki (hA2AAR [11])?
**A.** 80 ± 17 nM

**Q.** What about the Ki (hA3AR [12]; read-out: Binding, Ki app, A3, [125I]AB-MECA, dendrimer concentration, mean ± SEM, n = 3) of the same compound?
**A.** 15 ± 4 nM

**Q.** And the “Selectivity for the A3AR in binding” value (hA3AR [12]; versus A1 and A2AARs)?
**A.** only slightly selective

**Q.** And the “Selectivity in assay of adenylate cyclase inhibition / AR activation” value (hA3AR [5]; versus A1 and A2AARs)?
**A.** nonselective; also recorded: nonselectively

**Q.** And the “Protection … in A3AR-transfected HL-1 cells” value ([2]; LDH assay)?
**A.** highly potent

**Q.** And the “IC50 value less than those of monomeric A3AR agonists IB-MECA and Cl-IB-MECA” value ([2]; A3AR-transfected HL-1 cells, LDH assay)?
**A.** 100- to 200 fold

**Q.** And the “Effect on H2O2-induced apoptosis (caspase 3/7 luminescence)” value [9]?
**A.** significantly decreased; also recorded: significant protection

**Q.** And the “Protection … in non-transfected HL-1 cells” value [1]?
**A.** did not show cytoprotection
